# Source: PubChem BioAssay (several laboratories)
# NPY1 pot ag: human NPY-Y1 potentiation or agonism, primary screen | NPY-Y1 expressing cells, potentiator/agonist activation | activation, % at 3.6 µM | 0.37% of 220,000 active | AID 1304; in the data active = activation above about 33%, passing the limit was not always enough;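 note: cells stimulated with NPY at EC10 then isoproterenol at EC100; 0% = low agonist plus stimulus and 100% = saturating agonist plus stimulus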
# Target sequence (P25929 whole entry, looked up): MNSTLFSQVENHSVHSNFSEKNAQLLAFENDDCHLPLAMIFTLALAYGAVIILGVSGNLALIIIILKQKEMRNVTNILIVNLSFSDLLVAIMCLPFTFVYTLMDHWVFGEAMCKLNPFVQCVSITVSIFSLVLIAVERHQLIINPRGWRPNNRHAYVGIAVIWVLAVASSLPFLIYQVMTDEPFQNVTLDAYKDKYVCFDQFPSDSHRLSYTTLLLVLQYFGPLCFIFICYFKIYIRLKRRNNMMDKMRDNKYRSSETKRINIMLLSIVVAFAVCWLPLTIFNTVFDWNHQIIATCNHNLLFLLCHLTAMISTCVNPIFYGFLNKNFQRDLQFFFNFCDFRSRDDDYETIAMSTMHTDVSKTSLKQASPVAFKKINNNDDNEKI
# NPY2 pot ag: potentiates or activates human NPY-Y2 receptor. P49146. cells expressing NPY-Y2, potentiator/agonist read-out. activation, % at 3.6 µM. 0.45% of 220,000 active. AID 1359; in the data active = activation above about 27%;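 note: cells stimulated with NPY near EC25 plus isoproterenol at EC100; 0% = vehicle plus submaximal agonist and 100% = vehicle plus saturating agonist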
# NPY Y2 blocker: NPY-Y2 (human) receptor antagonism; AID 793; NPY-Y2 expressing cells, antagonist mode; inhibition, % at 2.7 µM; 0.99% of 140,000 active; in the data active = inhibition above about 17%;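 note: 0% = vehicle with agonist challenge and 100% = reference antagonist with challenge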
# EP2 modulator: modulators of human EP2 prostaglandin E2 receptor. P43116. EP2-expressing cells, cAMP HTRF FRET, PGE2 co-stimulation. induction, % at 25 µM. 0.83% of 260,000 active. AID 940;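 active = compounds whose cAMP rise, as percent of the full-agonist control response, exceeds 60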;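 note: rat C6 glioma line stably carrying human EP2 under a CMV promoter; the protocol text gives 20 µM as final concentration; 100% = response of wells given 1 µM PGE2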
# Target sequence (P43116 whole entry, looked up): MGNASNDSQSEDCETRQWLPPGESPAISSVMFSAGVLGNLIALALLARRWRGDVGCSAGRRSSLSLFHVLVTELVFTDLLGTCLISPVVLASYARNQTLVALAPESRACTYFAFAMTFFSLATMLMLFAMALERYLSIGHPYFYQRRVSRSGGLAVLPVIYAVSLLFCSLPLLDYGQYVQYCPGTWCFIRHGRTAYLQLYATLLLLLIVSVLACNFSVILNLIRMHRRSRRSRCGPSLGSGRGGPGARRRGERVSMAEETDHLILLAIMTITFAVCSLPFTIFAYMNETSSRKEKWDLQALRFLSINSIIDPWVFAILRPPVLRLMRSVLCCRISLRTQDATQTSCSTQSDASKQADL
# PGE2 EP2 inh: blocks the human prostaglandin E2 receptor EP2 | C6 glioma cells expressing human EP2, cAMP TR-FRET; cells stimulated with saturating PGE2 | inhibition, % at 25 µM | 0.52% of 260,000 active;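 active = percent inhibition above 40 after rounding to a whole number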;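 note: rat C6 glioma host cells with rolipram phosphodiesterase inhibitor present; the protocol text gives 20 µM as final concentration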
# NPY Y1 blocker: blocks the human neuropeptide Y Y1 receptor; 1% of 200,000 active; inhibition, % at 3.6 µM; HEK293-CNG Y1 cells, membrane potential fluorescence; NPY at EC95, then isoproterenol; AID 1040;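 active = inhibition above the campaign mean inhibition of all tested compounds plus 3 SD, cut at about 20% in these data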;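 note: 0% = DMSO wells given NPY plus isoproterenol and 100% = isoproterenol alone without NPY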
#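 Assay system: HEK293 Y1/CNG channel cell line; Doses: single compound dose of 3.6 µM, 0.4% DMSO; Timing: dye 3 h, compound 60 min room temperature, stimulation 45 min; Technique: Membrane-potential fluorescent dye readout; Measure: % inhibition of NPY effect.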
# NPY1 antag ctr: human NPY-Y1 antagonism in NPY-Y2 counter-screen; cell-based NPY-Y1 antagonism counterscreen; inhibition, % at 3.6 µM; 19% of 710 active; shares compounds with NPY Y2 blocker; in the data active = inhibition above about 20%;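 note: cells challenged with NPY then isoproterenol with cAMP sensed through a CNG channel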
# NPY2 antag conf: human NPY-Y2 antagonism, confirmation | HEK293 NPY-Y2 CNG channel, membrane potential fluorescence | shares compounds with NPY Y2 blocker | 32% of 710 active | inhibition, % at 2.8 µM;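 active = mean inhibition of triplicate wells above the hit cutoff set in the primary screen, cut at about 17% in these data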;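 note: 0% = DMSO with NPY challenge and 100% = BIIE0246 high control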
# * hit, by the source's call; nt = no result given; ! = a repeat was not active. The list is not random: actives were taken first. Their share in the collection is about 2.8%.
SMILES,NPY1 pot ag,NPY2 pot ag,NPY Y2 blocker,EP2 modulator,PGE2 EP2 inh,NPY Y1 blocker,NPY1 antag ctr,NPY2 antag conf
COc1cc(/C=N/NC(N)=O)ccc1OCC(=O)Nc1ccc(C)c(C)c1,-14.4,-15.6,17.8*,-12.2,4.9,-0.7,11.0,34.0*
Cc1ccc(/C=C/C(=O)N2CCN(c3cccc(C(F)(F)F)c3)CC2)cc1,2.7,-13.6,21.1*,19.3,4.6,10.1,20.7*,14.0
COc1ccccc1OCCCCN1CCN(C(c2ccccc2)c2ccccc2)CC1,-34.4,-28.0,20.4*,20.7,5.9,5.5,14.2,25.1*
CC(C)CCNC(=O)c1cc(-c2ccco2)nc2ccccc12,-149.4,-111.5,32.8*,-13.8,5.5,19.1,39.8*,40.1*
COc1ccc(OC)c(Nc2nc(-c3cccc(NC(C)=O)c3)cs2)c1,nt,nt,nt,-39.7,9.8,nt,nt,nt
Cn1ccnc1C1(O)CCN(CC(=O)N(C2CCCCC2)C2CCCCC2)CC1,nt,nt,nt,-11.7,nt,nt,nt,nt
CN(C1CCCCC1)S(=O)(=O)c1ccc(-n2cnnn2)cc1,-32.8,-2.9,0.3,13.8,8.0,0.6,nt,nt
O=C(/C=C/c1cccc(Cl)c1)c1nc2ccccc2[nH]1,4.4,-10.2,17.7*,-10.0,15.3,3.1,12.3,33.6*
Cc1ccc(C(C(=O)NC2CCCCC2)N(Cc2ccco2)C(=O)Cc2c[nH]c3ccccc23)o1 (centres undefined),-4.6,-5.3,18.8*,54.1,5.5,13.8,13.4,10.8
O=C(Cc1ccc2c(c1)CCCC2)Nc1ccc2ccccc2c1,-11.0,-14.2,17.7*,-15.6,3.0,18.2,10.8,12.6
Cc1csc(N/N=C/c2ccc(O)c([N+](=O)[O-])c2)n1,7.3,6.3,0.6,7.7,2.7,1.6,nt,nt
Cc1nc(SC2CC(=O)N(c3ccccc3)C2=O)nc2c1CCCC2 (centres undefined),-15.0,-30.6,21.0*,-220.1,8.7,18.8,16.7,14.0
Cc1cc(C)nc(N/N=C/C2=C(N3CCOCC3)C(=C/c3ccccc3)/CC2)n1,0.3,5.5,75.7*,28.9,5.5,16.8,56.0*,71.7*
CCCC(c1nnnn1C1CCCC1)N1CCN(c2ccccc2F)CC1 (centres undefined),-2.6,-16.8,18.4*,-10.8,10.6,13.7,17.9,4.1
CCOc1ccccc1NC(=O)N1CCCC1C(=O)NC(C)(C)C (centres undefined),nt,nt,nt,17.1,9.6,nt,nt,nt
O=C(NC1CCCCC1)C(c1ccccc1)N(Cc1ccc2c(c1)OCO2)C(=O)c1cnsn1 (centres undefined),-43.0,-10.9,25.5*,26.3,5.7,12.4,15.7,12.4
Clc1ccc(CSc2nnc(/C=C/c3ccccc3)o2)cc1,-18.9,-8.6,18.1*,0.8,12.0,0.9,24.1*,21.0*
CCN(CC)C(=O)N(CCc1ccccc1)Cc1cc2cc(C)ccc2[nH]c1=O,nt,nt,nt,-245.7,7.7,nt,nt,nt
CCc1nnc(NC(=O)CN(C)C)s1,nt,nt,nt,-0.4,14.4,nt,nt,nt
COc1cc(NC(=O)CSc2nnc(-c3ccoc3C)n2C)cc(OC)c1,nt,nt,nt,-18.0,12.1,nt,nt,nt
COc1cccc(-c2nnc3sc(-c4ccc(C)cc4)nn23)c1,9.4,-0.4,26.3*,20.2,nt,0.8,14.8,8.2
COCCOC(=O)c1[nH]c2c(c1C)C(=O)CC(c1ccco1)C2 (centres undefined),3.2,9.4,31.7*,3.9,5.1,8.6,-2.8,5.2
C=CCn1c(C(C)NC(=O)c2cccs2)n[nH]c1=S (centres undefined),14.1,-2.8,10.4,27.2,7.5,1.9,nt,nt
COCCCNC(=O)C(=O)NCCc1c[nH]c2ccccc12,nt,nt,nt,-47.2,11.2,nt,nt,nt
O=C(Cc1ccccc1)Nc1cc(Cl)ccc1Sc1ccccc1,-3.2,-0.5,10.2,57.0,5.2,3.9,nt,nt
SMILES,NPY1 pot ag,NPY2 pot ag,NPY Y2 blocker,EP2 modulator,PGE2 EP2 inh,NPY Y1 blocker,NPY1 antag ctr,NPY2 antag conf
Cc1ccccc1NC(=O)Cn1nnc2c(cnn2-c2ccc(F)cc2)c1=O,-22.6,-7.3,24.3*,14.7,10.0,0.8,9.8,8.4
COc1ccc(C2=C(CN(C)C)C(c3ccccc3)c3ccccc3O2)cc1 (centres undefined),-17.0,-20.9,18.1*!,22.8,11.0,23.5*!,24.9*,34.3*
OC(CNCc1ccc(F)cc1)(c1ccc(F)cc1)c1ccc(F)cc1,-8.7,-2.1,19.8*,43.6,1.1,15.5,16.4,10.4
NNC(=O)Cn1c(SCc2ccccc2)nc2ccccc21,-10.9,11.4,21.9*,7.2,3.8,-4.4,-2.6,3.8
NS(=O)(=O)c1ccc(NCc2cnc3ccccc3c2)cc1,nt,nt,nt,8.5,7.4,nt,nt,nt
COC(=O)c1ccc(C(=O)OC)c(-n2c(=O)c3ccccc3c3ccccc3c2=O)c1,22.5,11.5,18.7*,21.9,9.9,-0.3,7.6,15.6
OC[C@H]1O[C@@H](O[C@H]2[C@H](O)[C@@H](O)[C@@H](O)O[C@@H]2CO)[C@H](O)[C@@H](O)[C@@H]1O,nt,nt,nt,-0.7,9.2,nt,nt,nt
CCC(C)(C)n1nnnc1C(c1ccc(C)cc1)N(Cc1ccco1)Cc1cccs1 (centres undefined),-22.5,1.1,22.5*,8.2,8.1,17.8,10.3,9.8
Brc1ccc2c(c1)OCCOCCOc1cc(Br)ccc1OCCOCCOCCO2,-16.4,-4.5,23.8*,10.1,8.8,18.5,19.1,15.1
CCn1c(C(C)NC(=O)c2cccs2)n[nH]c1=S (centres undefined),4.9,-1.5,22.4*,3.1,10.9,1.0,0.8,-0.1
COc1cc(OC)c(-c2nc3cnccn3c2NCc2cccs2)cc1OC,nt,nt,nt,-13.7,10.4,nt,nt,nt
O=C(NC1CCCCC1)C(c1ccncc1)N(Cc1ccc2c(c1)OCO2)C(=O)c1ccccn1 (centres undefined),nt,nt,nt,-18.5,14.9,nt,nt,nt
CC(C)C(C)/C=C/C(C)[C@H]1CCC2C3=CCC4CC(=O)CC[C@]4(C)C3CC[C@@]21C (some centres undefined),nt,nt,nt,13.7,14.9,nt,nt,nt
CC(C)C(=O)N1CCN(c2ccccc2NC(=O)c2ccccc2)CC1,nt,nt,nt,0.9,11.2,nt,nt,nt
Cc1ccc(-c2nnc(/C=C/c3ccccc3)o2)cc1,-9.7,-9.4,20.0*,9.5,3.5,6.2,6.9,10.1
O=[N+]([O-])c1ccc(C2CCCC/C2=N/OCc2ccc(F)cc2)c([N+](=O)[O-])c1 (centres undefined),-15.4,-14.6,11.8,37.7,5.6,12.4,nt,nt
CCCCC(=O)N/N=C/c1ccc(N2CCOCC2)c([N+](=O)[O-])c1,-32.3,-5.9,20.6*,-34.3,12.8,-0.3,8.0,17.4*
OCC1CCCN(c2nc(CN3CCCCC3)nc3scc(-c4ccccc4)c23)C1 (centres undefined),-20.5,3.7,23.2*,0.3,9.2,16.6,17.9,16.9
c1ccc(-c2ccccc2OCCCN2CCCC2)cc1,-0.9,1.3,6.2,-26.9,6.1,16.8,nt,nt
